ANO1 activ – activators or potentiators of mouse TMEM16A chloride channel; Q8BHY3; HEK293 TMEM16A/YFP-H148Q/I152L, iodide quench fluorescence; stronger effect = lower value; B-score at 10 µM; hit rate 0.3% among 340,000; AID 623877;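 active means fluorescence-ratio B-score plate-corrected deviation score at least 3 library SD below zero, with starting fluorescence score within 5 deviations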;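 further: channel opened by trigger with iodide after compound preincubation; score built on the fluorescence ratio of max minus min over baseline; more negative score means more quench and so TMEM16A activation or potentiation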
ANO1 block – mouse TMEM16A channel inhibition, primary screen; Q8BHY3; HEK293 TMEM16A/YFP iodide influx fluorescence, ionomycin; normalized B-score (activity score, 25-100; higher = stronger inhibition) at 10 µM; hit rate 1.2% among 310,000;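 active means ratio plate-corrected score three or more library SD toward inhibition, starting fluorescence score within five deviations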;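 further: score derived from kinetic fluorescence span divided by baseline fluorescence per well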
MT1-MMP act inh – inhibitors of human MT1-MMP activation. GFP/RFP ratio change, % at 20 µM. HT1080 RFP-PRO-GFP cells, GFP/RFP ratio fluorescence, overnight; percent of plate control window, DMSO zero. hit rate 0.061% among 360,000;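 active means GFP/RFP ratio change of at least 30% with cell ATP level not reduced by more than half and red fluorescence within 50% of control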
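Assay system: RFP-PRO-GFP reporter HT1080 cells; read-out basis: GFP/RFP fluorescence ratio; benchmarks: DMSO wells and RFP-L50D-GFP cells; doses: 20 µM single dose, 1% DMSO; schedule: overnight cell settling, then overnight compound exposure, 37 °C, 5% CO2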
DAGLB inh – diacylglycerol lipase beta (human) inhibition. HEK293T DAGLB membrane lysate, EnzChek fluorogenic substrate. hit rate 0.059% among 340,000. inhibition, % at 5.17 µM; in the data active means inhibition above about 34%;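 further: 0% = enzyme with vehicle and 100% = wells lacking enzyme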
Active calls of the source: *; i = inactive; . = no result given. Most compounds without a hit are left out; they make up all but 1.3% or so of the library.

SMILES	ANO1 activ	ANO1 block	MT1-MMP act inh	DAGLB inh
CCc1ccc([C@@H]2CC=C(C(=O)O)[C@H](c3ccc(Cl)cc3)N2S(=O)(=O)c2ccc(C)cc2)cc1	i	100*	-2.3	12.6
CC(=O)NC(c1ccccc1)c1c(O)ccc2ccccc12 (stereo not given)	-6.54*	i	-3.7	-2.5
Cc1c(NS(=O)(=O)c2ccc3c(c2)OCCO3)cccc1-c1nc2cccnc2s1	i	25*	11.3	-3.3
C(=NOCCc1ccccc1)c1ccccn1	i	.	0.6	-4.9
Cc1sc2ncnc(N3CCN(S(=O)(=O)c4ccc(C(C)(C)C)cc4)CC3)c2c1C	i	.	-0.8	-5.6
CCN(C[C@H]1N[C@@](C)(C(=O)OC)[C@H]2C(=O)N(C)C(=O)[C@@H]12)S(=O)(=O)c1ccc(F)cc1	.	.	0.1	-1.4
CSc1nc(C)cc(C)c1S(=O)(=O)c1ccccc1C	i	i	-2.0	-7.3
COCCNC(=O)C1CCCN(C(=O)c2sc(-c3ccccc3)nc2C)CC1 (stereo not given)	.	.	-0.6	.
COc1ccc(CCC(=O)OCC(=O)Nc2sccc2C(N)=O)cc1	-5.31*	.	-0.3	-4.0
Cc1ccnc2nc(C(=O)Nc3ccc(N4CCOCC4)cc3)nn12	-11.4*	i	11.0	3.1
CCN(Cc1ccccc1)S(=O)(=O)c1ccc(S(=O)(=O)N(Cc2cccc(OC)c2)CC2CCCO2)cc1 (stereo not given)	i	25*	4.6	-19.9
Cc1ccc(N(C)S(=O)(=O)c2ccc(C)cc2)cc1	i	i	-0.7	-4.0
CN(c1ccccc1)S(=O)(=O)c1ccc(C(=O)NNC(=O)c2ccccc2)cc1	i	.	-1.2	1.5
CCN(CC)Cc1cc2ccccc2c2c1COC2	i	25*	-1.7	-1.8
O=C(Nc1ccc(OCc2ccccc2)cc1)c1cccc([N+](=O)[O-])c1	i	i	8.7	1.2
CC(C)Cn1c(SCC(=O)NC(=O)NC2CCCC2)nc2ccccc21	i	25*	-0.1	-2.6
Oc1[nH]c2ccccc2c1N=Nc1ccc(F)cc1	i	i	0.5	-3.5
O=C1/C(=C/Nc2ccc3c(c2)OCO3)CCc2ccccc21	i	i	19.3	-4.2
CN(CC(=O)NCc1ccc(F)cc1)CC(=O)Nc1ccc(Cl)c(C(F)(F)F)c1	i	100*	5.2	2.0
CC1=NN(c2ccc(Cl)c(C(=O)O)c2)C(=O)/C1=C\c1ccc(-c2ccc(C(=O)O)cc2)o1	i	.	-12.1	1.4
Cc1c(Cl)cccc1NC(=O)c1ccccc1-c1ccccc1C(=O)O	i	i	-2.0	-0.3
CC1(C)CC(=O)C2=C(C1)OC(N)=C(C#N)C2c1cc2c(cc1[N+](=O)[O-])OCO2 (stereo not given)	-4.97*	i	-108.5	-3.9
CCNC(=O)c1ccc2c(c1)C1C3CCC(C3)C1C(c1ccccc1)N2 (stereo not given)	-6.68*	i	-2.1	0.9
O=c1cc(N2CCCCC2)c(-c2ccccc2)nn1Cc1c(Cl)cccc1Cl	-26*	25*	-15.5	-8.6
O=[N+]([O-])c1cc([N+](=O)[O-])c2nonc2c1Nc1ccccc1O	i	100*	5.0	1.5
SMILES	ANO1 activ	ANO1 block	MT1-MMP act inh	DAGLB inh
CC1=NN(c2ccccc2)C(=O)/C1=C/c1ccc(Cl)cc1	i	25*	1.6	4.1
COc1ccc(NC(=O)CN2CCN(c3ccc(F)cc3)CC2)cc1Cl	-11.2*	i	4.9	-2.9
Cc1cccc(/C=N/n2c(-c3cc(-c4ccccc4)n[nH]3)n[nH]c2=S)c1	-6.63*	i	5.6	3.2
Cc1nn(-c2ccccc2)c(Cl)c1C(=O)N1CCN(c2ncnc3c2cnn3-c2ccccc2)CC1	i	25*	-39.0	-0.8
CCCCn1ccnc1C(=O)c1cccc(S(=O)(=O)N2CC(C)CC(C)C2)c1 (stereo not given)	i	100*	-7.7	-11.5
Cc1cc(Br)ccc1NC(=O)CN(C)C(=O)C1=COCCO1	i	.	-4.1	2.1
CC1(C)CC(=O)C=C(C(=O)N2CCCC(C(=O)c3cccc(C(F)(F)F)c3)C2)O1 (stereo not given)	i	i	6.8	-6.8
CN(C)CCCNS(=O)(=O)c1ccc(-n2nnc3ccccc32)c([N+](=O)[O-])c1	i	i	-3.4	0.7
Cc1ccc(/C=N/NS(=O)(=O)c2ccc([N+](=O)[O-])cc2)o1	i	i	2.2	1.4
